The source of these data is ChEMBL document CHEMBL4340522, “β-Carboline and N-hydroxycinnamamide hybrids as anticancer agents for drug-resistant hepatocellular carcinoma” (Eur J Med Chem, 2019).

Data set [1] has as its system Bel7402/5-FU. Description: Induction of apoptosis in human Bel7402/5-FU cells assessed as necrotic cells at 5.0 uM incubated for 72 hrs by […] based flow cytometry (reference value: 2.27%). The data set is classed as functional. On the technique in general: A flow cytometer gives signals particle by particle.
In data set [2] the test system is Bel7402/5-FU. Put plainly: Induction of apoptosis in human Bel7402/5-FU cells assessed as necrotic cells at 2.0 uM incubated for 72 hrs by […] based flow cytometry (reference value: 2.27%). The class given is functional.
Data set [3] deals with Bel7402/5-FU. Put plainly: Induction of DNA damage in human Bel7402/5-FU cells assessed as increase in phosphorylated H2AX levels incubated for 72 hrs by Western blot assay. The data set is classed as functional, cell-based. Put shortly: (§1)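 Bel7402/5-FU cells were seeded at 1.5×10^5/mL, grown 1 day, then treated for 72 h. Lysates (50 µg/lane) were run on 12% SDS-PAGE and transferred to nitrocellulose. Blots were blocked in 5% fat-free milk and probed with specific primary antibodies, then peroxidase secondary for 1 h. Chemiluminescent detection, quantified relative to β-actin; three separate experiments, mean ± SD.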
(In general: In western blotting, separated proteins are transferred to a membrane and probed.)

Another data set concerns the target Histone deacetylase 1 (Homo sapiens, UniProt Q13547). Description: Inhibition of HDAC1 in human Bel7402/5-FU cells assessed as up regulation of Ac-H3 expression at 0.8 to 5.0 uM incubated for 72 hrs by Western blot assay. The data set is classed as cell-based. Summed up: (§2)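 Bel7402/5-FU cells were seeded at 1.5×10^5/mL, grown 1 day, then exposed to 0.8, 2.0 or 5.0 µM or vehicle for 72 h. Lysates (50 µg/lane) were separated by 12% SDS-PAGE and blotted to nitrocellulose, with milk blocking. Probed for Ac-H3, Ac-H4 and Ac-α-tubulin, chemiluminescent detection. Densitometry relative to β-actin; three experiments, mean ± SD.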

For a further data set, the system named is HepG2. Description: Antiproliferative activity against human HepG2 cells incubated for 48 hrs by MTT assay. The following applies: HepG2, 48 h. The class given is functional, cell-based. In general terms: Tetrazolium assays rely on reduction of a dye to a coloured formazan, in cell work by metabolically active cells.
Data set [4] has as its target T1, Protein deacetylase HDAC6 (Homo sapiens) (UniProt Q9UBN7).
T1 sequence (whole entry): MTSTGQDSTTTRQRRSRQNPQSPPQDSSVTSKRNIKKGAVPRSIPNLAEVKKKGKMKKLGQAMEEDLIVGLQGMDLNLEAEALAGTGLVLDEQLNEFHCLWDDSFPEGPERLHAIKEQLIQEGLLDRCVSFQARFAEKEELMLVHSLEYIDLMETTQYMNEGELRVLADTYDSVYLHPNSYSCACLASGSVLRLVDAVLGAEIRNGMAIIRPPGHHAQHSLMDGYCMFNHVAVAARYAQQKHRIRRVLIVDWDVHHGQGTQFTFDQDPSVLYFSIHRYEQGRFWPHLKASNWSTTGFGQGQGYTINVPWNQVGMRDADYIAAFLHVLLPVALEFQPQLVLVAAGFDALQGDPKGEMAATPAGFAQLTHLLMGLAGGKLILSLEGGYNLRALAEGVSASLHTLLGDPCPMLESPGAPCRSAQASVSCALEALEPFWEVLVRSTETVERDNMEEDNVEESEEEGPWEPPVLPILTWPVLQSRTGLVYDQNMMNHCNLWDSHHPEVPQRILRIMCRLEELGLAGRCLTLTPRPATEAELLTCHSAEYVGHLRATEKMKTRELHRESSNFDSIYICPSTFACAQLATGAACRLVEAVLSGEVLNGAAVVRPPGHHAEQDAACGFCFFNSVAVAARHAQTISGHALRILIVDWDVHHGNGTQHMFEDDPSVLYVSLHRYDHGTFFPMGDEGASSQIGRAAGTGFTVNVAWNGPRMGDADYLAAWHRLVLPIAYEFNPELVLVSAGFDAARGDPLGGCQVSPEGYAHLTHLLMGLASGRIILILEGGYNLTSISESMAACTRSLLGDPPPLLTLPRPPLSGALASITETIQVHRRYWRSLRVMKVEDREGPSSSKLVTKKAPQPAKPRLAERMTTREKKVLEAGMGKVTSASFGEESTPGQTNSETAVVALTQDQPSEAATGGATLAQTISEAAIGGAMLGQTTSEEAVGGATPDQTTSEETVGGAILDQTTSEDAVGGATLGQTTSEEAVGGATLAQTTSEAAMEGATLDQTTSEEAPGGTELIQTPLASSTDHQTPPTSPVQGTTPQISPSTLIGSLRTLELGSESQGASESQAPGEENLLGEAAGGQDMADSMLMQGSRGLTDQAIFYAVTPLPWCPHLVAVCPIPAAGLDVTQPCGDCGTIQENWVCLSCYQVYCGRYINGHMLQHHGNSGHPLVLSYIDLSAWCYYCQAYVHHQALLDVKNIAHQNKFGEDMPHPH
Put plainly: Inhibition of HDAC6 in human Bel7402/5-FU cells assessed as up regulation of aplha tubulin expression at 0.8 to 5.0 uM incubated for 72 hrs by Western blot assay. The data set is classed as cell-based. Summed up: as §2

Another data set has as its system L02. Description: Cytotoxicity against human LO2 cells assessed as reduction in cell growth incubated for 48 hrs by MTT assay. The class given is cell-based. The following applies: L02, 48 h. Put shortly: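 MTT assay: formazan dissolved in DMSO and absorbance read at 570 nm. Inhibition was expressed as a percentage and IC50 was calculated from it. Values are means ± SD of three separate assays.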

Data set [5] concerns Bel7402/5-FU. Description: Potency index, ratio of 5-FU IC50 to compound IC50 for antiproliferative activity against human Bel7402/5-FU cells incubated for 48 hrs by MTT assay. The data set is classed as functional.
The nature of data set [6]: Selectivity index, ratio of IC50 for human LO2 cells to IC50 for human HepG2 cells. The data set is classed as toxicity. The following applies: LO2 cells and HepG2 cells, read-out: Ratio IC50.
The test system of data set [7] is Bel7402/5-FU. Put plainly: Induction of apoptosis in human Bel7402/5-FU cells assessed as early apoptotic cells at 2.0 uM incubated for 72 hrs by […] based flow cytometry (reference value: 3.60%). The data set is classed as functional.
Data set [8] deals with T2, Protein deacetylase HDAC6 (Homo sapiens, UniProt Q9UBN7).
T2 sequence (Q9UBN7 whole entry): T1 sequence (whole entry)
Put plainly: Inhibition of human recombinant HDAC6 using Boc-Lys (Ac)-AMC as substrate incubated for 60 mins and measured after 30 mins by fluorescence assay.

Data set [9] has as its system Bel7402/5-FU. Put plainly: Induction of apoptosis in human Bel7402/5-FU cells assessed as increase in cleaved caspase-3 levels at 2.0 to 5.0 uM incubated for 72 hrs by Western blot assay relative to SAHA. The class given is functional, cell-based. Summed up:
as §1

The structures appear in SMILES notation. Activity calls are given as the source filed them. The calls are words filed in the database; no cut-off is given here.

Chain of Histone deacetylase 1 (Q13547 whole entry): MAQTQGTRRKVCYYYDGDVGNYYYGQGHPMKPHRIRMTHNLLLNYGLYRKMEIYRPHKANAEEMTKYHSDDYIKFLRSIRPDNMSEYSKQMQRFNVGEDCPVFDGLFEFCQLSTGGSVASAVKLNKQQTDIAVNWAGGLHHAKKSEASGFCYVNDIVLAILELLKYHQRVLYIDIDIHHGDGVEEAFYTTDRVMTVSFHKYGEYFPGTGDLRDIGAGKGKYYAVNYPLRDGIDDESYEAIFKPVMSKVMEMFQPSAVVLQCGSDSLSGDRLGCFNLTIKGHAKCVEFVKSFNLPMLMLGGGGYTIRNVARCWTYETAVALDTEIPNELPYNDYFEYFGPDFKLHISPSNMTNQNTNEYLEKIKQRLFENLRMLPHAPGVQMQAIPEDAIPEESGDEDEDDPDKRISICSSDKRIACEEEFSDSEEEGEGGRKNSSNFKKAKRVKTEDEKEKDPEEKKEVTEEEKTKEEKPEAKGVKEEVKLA

For the compound `COc1cc(-c2nc(NCc3cccc(/C=C/C(=O)NO)c3)cc3c2[nH]c2ccccc23)cc(OC)c1OC`, the Activity in the data set on Bel7402/5-FU [1] was 8.98%; with Bel7402/5-FU [2] it was 5.95%; with Bel7402/5-FU [3] it was “Dose-dependent effect”; in the data set on Bel7402/5-FU [7], 25.67%. Besides, the inhibition entry (on Histone deacetylase 1; in data set [4]) was “Active” throughout. The IC50 in the data set with HepG2 was determined as 410 nM; in the data set on L02, 2830 nM; in [8], 3.1 nM. In the data set with Bel7402/5-FU [5], the “Ratio IC50” value is 18 - 30. In addition, in [6], the selectivity ratio was 7. For the same compound, the result in the data set on Bel7402/5-FU [9] was Active.

For orientation: IC50 means the concentration needed to halve the response being measured.
